In article PMC6543826 (Bioorganic chemistry, 2018):
Where “and” joins values, the source holds several entries; their conditions need not be identical. Equal values may be shown once. Read-outs that look alike come from different tables or passages of the source.

What was measured:
MDA-MB-435 = experiment: cells; type: cell-based; details: MDA-MB-435, 10^−5 M, 48 h
UACC-62 = experiment: cells; type: cell-based; details: UACC-62, 10^−5 M, 48 h
HL-60 (TB) = experiment: cells; type: cell-based; details: HL-60(TB), 10^−5 M, 48 h
NCI-H522 = experiment: cells; type: cell-based; details: NCI-H522, 10^−5 M, 48 h
BT-549 = experiment: cells; type: cell-based; details: BT-549, 10^−5 M, 48 h
T-47D = experiment: cells; type: cell-based; details: T-47D, 10^−5 M, 48 h
EKVX = experiment: NCI-60 SRB screen, Non-small cell lung cancer; type: cell-based, human; details: 10^−5 M, 48 h
MCF7 = experiment: cells; type: cell-based; details: MCF7, 10^−5 M, 48 h
OVCAR-8 = experiment: cells; type: cell-based; details: OVCAR-8, 10^−5 M, 48 h
SF-295 = experiment: cells; type: cell-based; details: SF-295, 10^−5 M, 48 h
U251 = experiment: cells; type: cell-based; details: U251, 10^−5 M, 48 h
ERK2 = ERK2 (Rattus norvegicus, UniProt P63086); experiment: in vitro radioactive kinase assay, Ets-1 phosphorylation by ERK2; type: biochemical; details: for effect of excess Ets-1 (100 μM) on inhibition of ERK2: 5 μM inhibitor, 100 μM vs 10 μM Ets-1, 100 μM ATP
Chain of ERK2 (P63086 whole entry): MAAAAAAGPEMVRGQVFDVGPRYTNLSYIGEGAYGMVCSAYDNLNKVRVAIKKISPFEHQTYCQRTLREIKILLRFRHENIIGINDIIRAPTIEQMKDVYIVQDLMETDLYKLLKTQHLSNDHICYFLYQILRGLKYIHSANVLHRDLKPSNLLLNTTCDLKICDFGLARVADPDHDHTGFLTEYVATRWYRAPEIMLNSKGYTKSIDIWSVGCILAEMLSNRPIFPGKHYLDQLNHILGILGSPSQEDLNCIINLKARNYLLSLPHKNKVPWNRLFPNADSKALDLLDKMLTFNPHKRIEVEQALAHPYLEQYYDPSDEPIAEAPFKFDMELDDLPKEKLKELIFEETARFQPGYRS
In short: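 Activated rat ERK2 (2 nM) was tested with His-Ets-1 (1–138) at 28–30 °C in HEPES pH 7.5 buffer with 11 mM MgCl2, BSA and 5% DMSO. Reactions were started with [γ-32P]ATP (10 or 100 μM).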

A498 = experiment: NCI-60 SRB screen, Renal cancer; type: cell-based, human; details: A498, 10^−5 M, 48 h
RXF 393 = experiment: cells; type: cell-based; details: RXF 393, 10^−5 M, 48 h
SF-539 = experiment: cells; type: cell-based; details: SF-539, 10^−5 M, 48 h
ACHN = experiment: cells; type: cell-based; details: 10^−5 M, 48 h
HCT-116 = experiment: cells; type: cell-based; details: HCT-116, 10^−5 M, 48 h
ERK1 = ERK1 (Homo sapiens, UniProt P27361); experiment: in vitro radioactive kinase assay, Ets-1 phosphorylation by ERK1; type: biochemical
Chain of ERK1 (P27361 whole entry, species assumed): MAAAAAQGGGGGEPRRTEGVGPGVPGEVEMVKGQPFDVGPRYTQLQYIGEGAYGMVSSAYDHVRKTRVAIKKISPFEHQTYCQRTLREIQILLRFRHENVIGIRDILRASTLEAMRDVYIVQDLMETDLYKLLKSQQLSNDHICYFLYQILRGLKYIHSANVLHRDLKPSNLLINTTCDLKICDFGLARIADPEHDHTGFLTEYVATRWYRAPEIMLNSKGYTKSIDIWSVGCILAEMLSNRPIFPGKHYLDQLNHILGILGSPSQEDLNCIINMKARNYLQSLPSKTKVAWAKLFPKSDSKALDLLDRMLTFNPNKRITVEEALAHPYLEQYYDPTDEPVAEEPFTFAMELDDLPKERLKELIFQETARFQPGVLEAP
In short: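 Radiometric assay at 28–30 °C in 25 mM HEPES pH 7.5, 50 mM KCl, 0.1 mM EDTA/EGTA, 2 mM DTT, 11 mM MgCl2, 10 μg mL−1 BSA and 5% DMSO (final). 2 nM activated ERK1 was used with 10 μM His-Ets-1 (1–138). Reactions were started with [γ-32P]ATP (10 or 100 μM). IC50 came from fitting rate versus inhibitor concentration to a hyperbolic decay equation.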

M14 = experiment: cells; type: cell-based; details: M14, 10^−5 M, 48 h
A375 cells = experiment: IncuCyte real time proliferation assay; type: cell-based, human; details: imaged every 1 h for 90 h
In short: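 Real-time growth: 2000 A375 cells per well adhered for 24 h, then were treated with a range of test compound doses. Phase images were taken on IncuCyte ZOOM (10× objective) every 1 h for 90 h in total. Growth confluence was estimated from the images and plotted.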

[1] = system: caspase 3/7 in A375 cells; experiment: IncuCyte Caspase 3/7 apoptosis assay; type: cell-based, human; details: doses of 3.7 and 33.3 μM, after 48 and 72 h
In short: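 2000 A375 cells per well adhered for 24 h, then received test compound doses plus a constant concentration of IncuCyte Caspase-3/7 reagent. Cells were imaged on IncuCyte ZOOM (10× objective) at set time points, and stained cells were counted. Apoptotic cell number was normalized to percentage area confluence at the final time point.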

[2] = system: ERK substrates (p90RSK and ELK) phosphorylation in A375 cells; experiment: western blotting of MAPK pathway phosphorylation in A375 cells after EGF; type: cell-based, human
In short: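 A375 cells (1,000,000 per well) were seeded 24 h, then treated with DMSO or test compound (0.5–25 μM) in serum-free medium for 4 or 12 h. Cells were stimulated with 100 nM EGF for 10–15 min, lysed, and 60 μg lysate was blotted. Probes: phospho-p90RSK (Thr573), RSK, phospho-Elk-1 (Ser383), phospho- and total ERK1/2, phospho-JNK (Thr183/Tyr185). Done twice.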

[3] = system: BRAF-mutant A375 melanoma cells; experiment: A375 cell viability, MTS assay; type: cell-based; details: Homo sapiens, A-375, 72 h, read-out: A375 Cell Viability IC50
In short: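 A375 cells were kept in RPMI with 10% heat-inactivated FBS, Glutamax and penicillin/streptomycin at 37 °C in 5% CO2. 2000 cells per well were treated with a range of test compound doses for 72 h. Viability was read by MTS assay. Run in triplicate.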

[4] = system: cleaved PARP in A375 cells; experiment: PARP cleavage western blot; type: cell-based, human; details: 12 h exposure
In short: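 A375 cells (1,000,000 per well) were seeded 24 h, then exposed to several test compound doses for 12 h before lysis in buffer with protease/phosphatase inhibitors. Protein was measured by Bradford. 60 μg lysate was run on 10% SDS-PAGE and blotted to PVDF. Blots were probed for PARP and cleaved PARP, with vinculin as loading control. Done twice.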

[5] = ERK2 IC50, 100 μM ATP, 10 μM Ets-1
[6] = ERK2 IC50 at 100 μM ATP /10mM Ets-1, Table 4, 100 μM ATP /10mM Ets-1
[7] = ERK1 IC50, 100 μM ATP, 10 μM Ets-1

Row | Structure (SMILES) | Growth percent (G%) (MDA-MB-435) [%] | Growth percent (G%) (UACC-62) [%] | Growth percent (G%) (HL-60 (TB)) [%] | Growth percent (G%) (NCI-H522) [%] | Growth percent (G%) (BT-549) [%] | Growth percent (G%) (T-47D) [%] | Growth percent (G%) (MCF7) [%] | Growth percent (G%) (OVCAR-8) [%] | Growth percent (G%) (SF-295) [%] | Growth percent (G%) (U251) [%] | effect of excess Ets-1 (100 μM) on inhibition of ERK2 (ERK2) | IC50 (ERK2; [5]) | IC50 (ERK2; [6]) [µM] | Growth percent (G%) (RXF 393) [%] | Growth percent (G%) (SF-539) [%] | Growth percent (G%) (ACHN) [%] | Growth percent (G%) (HCT-116) [%] | IC50 (ERK1; [7]) [µM] | Growth percent (G%) (M14) [%] | also measured
1 | O=C1c2ccccc2C(=O)c2c1oc1c2c(=O)[nH]c2ccccc21 [3a, Naphtho[2′,3′:4,5]furo[3,2-c]quinoline-6,7,12(5H)-trione] | 83.72 | 88.73 | 2.26 | 54.81 | 73.94 | 22.52 | 48.82 | 35.61 | 92.71 | 79.04 | did not rescue | 10.2 ± 1.2 µM | 10.2 ± 1.2 | 97.24 | 90.30 | 65.70 | 55.46 | 9.12 ± 1.1 | 73.38 | Growth percent (G%) (EKVX): 27.35%; Growth percent (G%) (A498): 103.58%; IC50 (ERK1; IC50 towards inhibiting ERK, ERK isoform not given): ~9 µM
2 | Cn1c(=O)c2c(=O)c3c4c(oc3oc2c2ccccc21)C(=O)c1ccccc1C4=O [5a, 5-Methyl-5H-naphthalen[2″,3″:4′,5′]furo[3′,2′:4′,5,6]pyrano [3,2-c]quinoline-6,7,8,13-tetraone] | 105.3 | 93.45 | 104.29 | 78.37 | 104.21 | 83.56 | 76.73 | 100.1 | 101.32 | 104.35 | – | – | – | 87.68 | 93.83 | 85.7 | 99.77 | – | 98.25 | IC50 (ERK2; read-out: ERK2 IC50, 100 μM ATP, 10 μM Ets-1): 108 ± 12.2 µM; IC50 (ERK2; read-out: ERK2 IC50 at 100 μM ATP /10mM Ets-1, Table 4, 100 μM ATP /10mM Ets-1): > 100 µM; IC50 (ERK1; read-out: ERK1 IC50, 100 μM ATP, 10 μM Ets-1): 95 ± 10.9 µM; IC50 (ERK1; read-out: IC50 towards inhibiting ERK, ERK isoform not given): ≥ 100 µM
3 | O=C1C(Cl)=C(c2c(O)c3c(=O)n(-c4ccccc4)c4ccccc4c3oc2=O)C(=O)c2ccccc21 [compound 6, 3-(3-Chloro-1,4-dioxo-1,4-dihydronaphthalen-2-yl)-4-hydroxy-6-phenyl-2H-pyrano[3,2-c]quinoline-2,5(6H)-dione] | 87.80 | 13.17 | 7.05 | 19.42 | 12.26 | 4.47 | 51.60 | 48.24 | 18.38 | 21.15 | did not rescue | ~0.16 µM and 0.16 µM | 0.16 ± 0.02 | 69.20 | −5.45 | 28.55 | 41.72 | 0.19 ± 0.01 | 44.74 | A375 real time proliferation (growth confluence), in words (A375 cells): dose-dependent inhibition; caspase 3/7 activity in A375 [1]: activation of caspase 3/7; IC50 (ERK2; ERK2 IC50, 10 μM ATP): 0.09 µM and 0.086 µM; phosphorylation of ERK substrates (p90RSK and ELK), in words ([2]; A375, 0.5–25 μM, EGF stimulation): dose-dependent inhibition; concentration enough to inhibit ELK phosphorylation ([2]; A375, 12 h, then EGF 100 nM): 2.5 µM; concentration enough to inhibit p-90RSK phosphorylation ([2]; A375, 12 h, then EGF 100 nM): 10 µM; effect on ERK or MKK½ phosphorylation or the JNK pathway ([2]; A375, EGF stimulation): no effect; IC50 [3]: 0.13 ± 0.03 µM; level of cleaved PARP in A375 [4]: elevated level
